In assay [1] the test system is Streptococcus pneumoniae. Nature of the assay: Antibacterial activity against penicillin-sensitive Streptococcus pneumoniae R6 […]. Format: functional. A digest of the protocol:
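Strain grown in Todd-Hewitt medium at 37 °C to OD600 0.3, then plated on Columbia blood agar with 5% horse blood containing compound at 0 to 100 µg ml-1. MIC taken as the concentration giving visible growth arrest on plates.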

The subject of assay [2] is Streptococcus pneumoniae. Briefly: Ratio of MIC for penicillin-resistant Streptococcus pneumoniae 38030509 to MIC for penicillin-sensitive Streptococcus pneumoniae R6. The assay is classed as functional. A digest of the protocol:
(§1)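 Strains grown in Todd-Hewitt medium at 37 °C to OD600 0.3, then plated on Columbia blood agar with 5% horse blood containing LTV or PLTV at 0 to 100 µg ml-1. MIC taken as the concentration at visually determined growth arrest on plates. Ratio lines compare resistant-strain MIC with the R6 MIC obtained the same way.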

Assay [3] relates to Streptococcus pneumoniae. Briefly: Ratio of MIC for penicillin-resistant Streptococcus pneumoniae 5204 to MIC for penicillin-sensitive Streptococcus pneumoniae R6. Format: functional. A digest of the protocol:
as §1

In assay [4] the test system is Streptococcus pneumoniae. Briefly: Antibacterial activity against penicillin-resistant Streptococcus pneumoniae 5204 […]. Format: functional. In a few lines: as §1
Assay [5] has as its system Streptococcus pneumoniae. Briefly: Antibacterial activity against penicillin-resistant Streptococcus pneumoniae 38030509 […]. The assay is classed as functional. In a few lines:
as §1

Assay [6] has as its system Streptococcus pneumoniae. Nature of the assay: Ratio of MIC for penicillin-resistant Streptococcus pneumoniae 4790 to MIC for penicillin-sensitive Streptococcus pneumoniae R6. Format: functional. A digest of the protocol: as §1
In assay [7] the test system is Streptococcus pneumoniae. Nature of the assay: Antibacterial activity against penicillin-resistant Streptococcus pneumoniae 38040505 […]. Format: functional. In a few lines: as §1
The test system of assay [8] is Streptococcus pneumoniae. Briefly: Antibacterial activity against penicillin-resistant Streptococcus pneumoniae 4790 […]. Format: functional. In a few lines: as §1
The target of assay [9] is T1, Penicillin-binding protein 2x (Streptococcus pneumoniae serotype 4 (strain ATCC BAA-334 / TIGR4), UniProt P14677). Nature of the assay: Inhibition of penicillin-resistant Streptococcus pneumoniae 5204 PBP2x after 120 mins by SDS-PAGE. In a few lines:
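PBP2x-5204 (0.8 µM) preincubated with LTV for 120 min, then remaining active PBP counterlabeled with 10 µM fluorescein-ampicillin for 40 min. Bands resolved by SDS-PAGE with fluorescence imaging; background subtracted. IC50 fitted from residual activity versus inhibitor concentration. Kinetic work at 30 °C in 10 mM sodium phosphate pH 7.0.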

The subject of assay [10] is Streptococcus pneumoniae. Nature of the assay: Ratio of MIC for penicillin-resistant Streptococcus pneumoniae 38040505 to MIC for penicillin-sensitive Streptococcus pneumoniae R6. Format: functional. In a few lines: as §1
The target in assay [11] is T1, Penicillin-binding protein 2x. Briefly: Inhibition of penicillin-resistant Streptococcus pneumoniae 5204 PBP2x after 60 mins by SDS-PAGE. A digest of the protocol: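 PBP2x-5204 (0.8 µM) preincubated with PLTV for 60 min in 10 mM sodium phosphate pH 7.0, 30 °C, with 1% dimethylformamide. Residual active enzyme counterlabeled with 10 µM fluorescein-ampicillin for 40 min, then analyzed by SDS-PAGE and fluorescence. IC50 fitted from background-subtracted residual activity against inhibitor concentration.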

Three compounds from ChEMBL document CHEMBL1221205, “Structural and mechanistic basis of penicillin-binding protein inhibition by lactivicins” (Nat Chem Biol, 2007) can be followed below.

Values after ≈ are worked out from the molar mass of the structure shown. Some results are limits rather than exact numbers.

T1 sequence (P14677 whole entry, looked up): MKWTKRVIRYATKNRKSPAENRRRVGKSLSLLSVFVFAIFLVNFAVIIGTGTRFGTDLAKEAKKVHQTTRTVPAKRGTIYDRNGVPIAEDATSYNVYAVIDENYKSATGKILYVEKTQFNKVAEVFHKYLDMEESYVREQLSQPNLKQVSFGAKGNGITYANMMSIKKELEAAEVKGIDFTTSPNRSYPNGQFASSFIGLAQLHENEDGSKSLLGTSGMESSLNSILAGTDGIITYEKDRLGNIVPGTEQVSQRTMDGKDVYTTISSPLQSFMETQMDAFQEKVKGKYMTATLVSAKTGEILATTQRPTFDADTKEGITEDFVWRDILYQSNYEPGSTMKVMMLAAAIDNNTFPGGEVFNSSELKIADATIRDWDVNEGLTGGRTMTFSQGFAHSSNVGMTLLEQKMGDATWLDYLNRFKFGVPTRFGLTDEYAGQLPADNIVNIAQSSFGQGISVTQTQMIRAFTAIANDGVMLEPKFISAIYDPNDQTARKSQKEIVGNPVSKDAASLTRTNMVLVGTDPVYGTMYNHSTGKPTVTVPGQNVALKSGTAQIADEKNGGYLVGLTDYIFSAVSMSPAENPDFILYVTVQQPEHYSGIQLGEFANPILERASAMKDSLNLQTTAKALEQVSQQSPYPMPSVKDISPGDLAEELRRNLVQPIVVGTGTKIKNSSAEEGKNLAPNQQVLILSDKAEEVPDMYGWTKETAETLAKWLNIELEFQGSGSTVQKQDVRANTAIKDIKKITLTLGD

As a reminder, the MIC is the least concentration at which growth counts as inhibited. A low value points to a more susceptible organism. By IC50 is commonly meant the concentration at which inhibition is half-maximal. High values mean lower potency, low ones higher potency. With `CC(=O)NC1CON(C2(C(=O)O)CCC(=O)O2)C1=O` (centres undefined) [LACTIVICIN], the minimal inhibitory concentration (MIC) is 2 µg/mL (≈ 7.35 µM) against Streptococcus pneumoniae [1]; above 20 µg/mL in the assay with Streptococcus pneumoniae [4]; 20 µg/mL (≈ 73.5 µM) with Streptococcus pneumoniae [5]; 10 µg/mL (≈ 36.7 µM) in the assay on Streptococcus pneumoniae [7]; 20 µg/mL (≈ 73.5 µM) in the assay on Streptococcus pneumoniae [8]. For the same compound, the Ratio in the assay with Streptococcus pneumoniae [2], in the assay on Streptococcus pneumoniae [3], with Streptococcus pneumoniae [6] and with Streptococcus pneumoniae [10] was 5 each time. The 50% inhibitory concentration (IC50) in [9] worked out at 150 µM.
Turning to `CC1(C)S[C@@H]2[C@H](NC(=O)Cc3ccccc3)C(=O)N2[C@H]1C(=O)O` [PENICILLIN G], the MIC in the assay on Streptococcus pneumoniae [1] amounted to 0.01 µg/mL (≈ 0.0299 µM); against Streptococcus pneumoniae [4] it was 6 µg/mL (≈ 17.9 µM); in the assay with Streptococcus pneumoniae [5], 2 µg/mL (≈ 5.98 µM); in the assay on Streptococcus pneumoniae [7], 1.5 µg/mL (≈ 4.49 µM); against Streptococcus pneumoniae [8], 1.5 µg/mL (≈ 4.49 µM). The Ratio with Streptococcus pneumoniae [2], with Streptococcus pneumoniae [3], with Streptococcus pneumoniae [6] and with Streptococcus pneumoniae [10] was 150 in each case.
`O=C(COc1ccccc1)N[C@H]1CON([C@@]2(C(=O)O)CCC(=O)O2)C1=O` [PHENOXYACETYL LACTIVICIN]: the MIC is 15 µg/mL (≈ 41.2 µM) against Streptococcus pneumoniae [1]; 90 µg/mL (≈ 247 µM) against Streptococcus pneumoniae [4]; above 100 µg/mL against Streptococcus pneumoniae [5]; 80 µg/mL (≈ 220 µM) against Streptococcus pneumoniae [7]; above 100 µg/mL in the assay with Streptococcus pneumoniae [8]. Besides, the Ratio in the assay on Streptococcus pneumoniae [2], with Streptococcus pneumoniae [3], in the assay with Streptococcus pneumoniae [6] and in the assay with Streptococcus pneumoniae [10] was 5.3 in each case. In addition, the IC50 in [11] was found to be 7.9 µM.
